Experiments:
[1] = target: α1β1 GABAA receptors (Rattus norvegicus, UniProt P15431+P62813); assay: IGABA modulation, two-microelectrode voltage clamp, Xenopus oocytes, α1β1; type: cell-based
Method in brief: (§1)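 Rat GABAA subunit cRNAs were injected into stage V–VI Xenopus oocytes (10–50 nl, about 300–3000 pg/nl): α1β1 at 3:1, other αβ pairs at 1:1, and γ2S-containing receptors at α:β:γ 1:1:10. Oocytes were kept 24–48 h at 18 °C in ND96 with penicillin/streptomycin. Two-electrode voltage clamp was run at −70 mV in HEPES-buffered bath (pH 7,4).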

[2] = target: α1β2 GABAA receptors (Rattus norvegicus, UniProt P62813+P63138); assay: IGABA modulation, two-microelectrode voltage clamp, Xenopus oocytes, α1β2; type: cell-based
Chain of α1β2 GABAA receptors (P62813 28-455): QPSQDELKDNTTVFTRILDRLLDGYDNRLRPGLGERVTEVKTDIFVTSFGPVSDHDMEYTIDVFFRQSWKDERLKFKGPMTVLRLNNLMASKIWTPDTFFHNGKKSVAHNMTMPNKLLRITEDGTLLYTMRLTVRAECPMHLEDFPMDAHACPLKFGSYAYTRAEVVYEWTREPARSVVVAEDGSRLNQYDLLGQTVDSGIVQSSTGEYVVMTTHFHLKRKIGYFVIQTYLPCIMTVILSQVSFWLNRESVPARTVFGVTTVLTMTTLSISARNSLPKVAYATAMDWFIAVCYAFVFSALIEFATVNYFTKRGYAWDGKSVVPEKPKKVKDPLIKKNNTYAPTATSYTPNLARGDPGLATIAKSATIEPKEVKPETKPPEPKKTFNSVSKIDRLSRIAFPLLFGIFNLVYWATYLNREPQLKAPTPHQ
Chain of α1β2 GABAA receptors (P63138 25-474 limits assumed): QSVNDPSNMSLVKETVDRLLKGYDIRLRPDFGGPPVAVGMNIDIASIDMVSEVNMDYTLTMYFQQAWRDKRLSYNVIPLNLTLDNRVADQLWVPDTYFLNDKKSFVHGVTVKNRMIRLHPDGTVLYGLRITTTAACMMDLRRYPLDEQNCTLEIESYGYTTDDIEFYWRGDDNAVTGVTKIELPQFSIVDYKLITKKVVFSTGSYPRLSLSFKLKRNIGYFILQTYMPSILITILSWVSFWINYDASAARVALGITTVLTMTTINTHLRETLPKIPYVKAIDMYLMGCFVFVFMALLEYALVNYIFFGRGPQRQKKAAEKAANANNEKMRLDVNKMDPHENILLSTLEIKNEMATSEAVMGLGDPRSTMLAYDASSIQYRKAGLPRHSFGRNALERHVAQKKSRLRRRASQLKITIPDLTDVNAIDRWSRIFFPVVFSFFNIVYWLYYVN
Method in brief: as §1

[3] = target: α1β3 GABAA receptors (Rattus norvegicus, UniProt P62813+P63079); assay: IGABA modulation, two-microelectrode voltage clamp, Xenopus oocytes, α1β3; type: cell-based
Chain of α1β3 GABAA receptors (P62813 28-455): as the sequence (P62813 28-455) above
Chain of α1β3 GABAA receptors (P63079 26-473): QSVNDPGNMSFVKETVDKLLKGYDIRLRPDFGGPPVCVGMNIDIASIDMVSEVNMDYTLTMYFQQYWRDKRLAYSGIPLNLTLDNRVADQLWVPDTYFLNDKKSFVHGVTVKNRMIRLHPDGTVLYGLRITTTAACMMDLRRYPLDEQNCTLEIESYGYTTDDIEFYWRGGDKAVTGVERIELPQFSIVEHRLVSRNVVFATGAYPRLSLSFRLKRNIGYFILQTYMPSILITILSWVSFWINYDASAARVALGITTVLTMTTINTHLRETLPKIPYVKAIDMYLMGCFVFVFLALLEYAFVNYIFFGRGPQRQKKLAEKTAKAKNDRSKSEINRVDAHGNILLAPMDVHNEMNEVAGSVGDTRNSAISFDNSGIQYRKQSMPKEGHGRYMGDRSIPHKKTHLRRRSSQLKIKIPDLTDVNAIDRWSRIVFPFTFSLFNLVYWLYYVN
Method in brief: as §1

[4] = target: α2β2 GABAA receptors (Rattus norvegicus, UniProt P23576+P63138); assay: IGABA modulation, two-microelectrode voltage clamp, Xenopus oocytes, α2β2; type: cell-based
Chain of α2β2 GABAA receptors (P23576 29-451): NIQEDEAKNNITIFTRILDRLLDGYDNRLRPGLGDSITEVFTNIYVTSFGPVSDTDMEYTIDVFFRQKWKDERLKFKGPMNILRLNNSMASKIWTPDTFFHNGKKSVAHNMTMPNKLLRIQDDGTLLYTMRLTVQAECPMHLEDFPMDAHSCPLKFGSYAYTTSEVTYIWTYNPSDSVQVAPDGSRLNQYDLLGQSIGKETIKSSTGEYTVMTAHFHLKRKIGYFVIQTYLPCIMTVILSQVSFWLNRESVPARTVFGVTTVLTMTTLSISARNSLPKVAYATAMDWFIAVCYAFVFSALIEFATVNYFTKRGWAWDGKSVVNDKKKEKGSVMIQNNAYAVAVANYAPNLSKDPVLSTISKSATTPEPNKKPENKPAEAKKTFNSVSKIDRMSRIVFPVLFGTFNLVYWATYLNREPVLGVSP
Chain of α2β2 GABAA receptors (P63138 25-474 limits assumed): as the sequence (P63138 25-474 limits assumed) above
Method in brief: as §1

[5] = target: T1, α3β2 GABAA receptors (Rattus norvegicus, UniProt P20236+P63138); assay: IGABA modulation, two-microelectrode voltage clamp, Xenopus oocytes, α3β2; type: cell-based
T1 sequence (P20236 29-493): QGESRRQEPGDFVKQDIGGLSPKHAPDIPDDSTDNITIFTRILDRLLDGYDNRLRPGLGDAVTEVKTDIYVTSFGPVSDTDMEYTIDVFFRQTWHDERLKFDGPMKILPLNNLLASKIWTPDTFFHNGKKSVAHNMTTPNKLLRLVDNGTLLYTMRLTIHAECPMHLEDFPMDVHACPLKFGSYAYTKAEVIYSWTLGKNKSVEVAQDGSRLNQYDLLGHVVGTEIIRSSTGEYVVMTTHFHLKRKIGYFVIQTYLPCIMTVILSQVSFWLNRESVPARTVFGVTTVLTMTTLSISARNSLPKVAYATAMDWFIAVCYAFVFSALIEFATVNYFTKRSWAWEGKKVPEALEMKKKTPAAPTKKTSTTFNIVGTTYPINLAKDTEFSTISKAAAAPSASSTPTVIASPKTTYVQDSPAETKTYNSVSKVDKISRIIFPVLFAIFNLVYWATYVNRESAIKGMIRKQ
T1 sequence (P63138 25-474 limits assumed): as the sequence (P63138 25-474 limits assumed) above
Method in brief: as §1

[6] = target: α5β2 GABAA receptors (Rattus norvegicus, UniProt P19969+P63138); assay: IGABA modulation, two-microelectrode voltage clamp, Xenopus oocytes, α5β2; type: cell-based
Chain of α5β2 GABAA receptors (P19969 26-464): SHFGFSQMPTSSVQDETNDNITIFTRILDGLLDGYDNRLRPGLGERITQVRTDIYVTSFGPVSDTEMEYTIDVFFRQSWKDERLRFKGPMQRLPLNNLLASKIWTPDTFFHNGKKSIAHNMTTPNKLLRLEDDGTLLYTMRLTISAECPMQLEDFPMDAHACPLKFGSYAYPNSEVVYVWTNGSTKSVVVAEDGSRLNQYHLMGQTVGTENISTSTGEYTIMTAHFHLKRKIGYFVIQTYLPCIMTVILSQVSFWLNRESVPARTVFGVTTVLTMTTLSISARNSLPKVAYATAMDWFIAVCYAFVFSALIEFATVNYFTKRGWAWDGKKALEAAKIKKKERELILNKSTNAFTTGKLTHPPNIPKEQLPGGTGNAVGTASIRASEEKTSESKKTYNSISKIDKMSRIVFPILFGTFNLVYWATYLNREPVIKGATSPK
Chain of α5β2 GABAA receptors (P63138 25-474 limits assumed): as the sequence (P63138 25-474 limits assumed) above
Method in brief: as §1

[7] = target: TRPV1 channels (Rattus norvegicus, UniProt O35433); assay: TRPV1 activation, two-microelectrode voltage clamp, Xenopus oocytes; type: cell-based
Chain of TRPV1 channels (O35433 whole entry, the tested form may be a part): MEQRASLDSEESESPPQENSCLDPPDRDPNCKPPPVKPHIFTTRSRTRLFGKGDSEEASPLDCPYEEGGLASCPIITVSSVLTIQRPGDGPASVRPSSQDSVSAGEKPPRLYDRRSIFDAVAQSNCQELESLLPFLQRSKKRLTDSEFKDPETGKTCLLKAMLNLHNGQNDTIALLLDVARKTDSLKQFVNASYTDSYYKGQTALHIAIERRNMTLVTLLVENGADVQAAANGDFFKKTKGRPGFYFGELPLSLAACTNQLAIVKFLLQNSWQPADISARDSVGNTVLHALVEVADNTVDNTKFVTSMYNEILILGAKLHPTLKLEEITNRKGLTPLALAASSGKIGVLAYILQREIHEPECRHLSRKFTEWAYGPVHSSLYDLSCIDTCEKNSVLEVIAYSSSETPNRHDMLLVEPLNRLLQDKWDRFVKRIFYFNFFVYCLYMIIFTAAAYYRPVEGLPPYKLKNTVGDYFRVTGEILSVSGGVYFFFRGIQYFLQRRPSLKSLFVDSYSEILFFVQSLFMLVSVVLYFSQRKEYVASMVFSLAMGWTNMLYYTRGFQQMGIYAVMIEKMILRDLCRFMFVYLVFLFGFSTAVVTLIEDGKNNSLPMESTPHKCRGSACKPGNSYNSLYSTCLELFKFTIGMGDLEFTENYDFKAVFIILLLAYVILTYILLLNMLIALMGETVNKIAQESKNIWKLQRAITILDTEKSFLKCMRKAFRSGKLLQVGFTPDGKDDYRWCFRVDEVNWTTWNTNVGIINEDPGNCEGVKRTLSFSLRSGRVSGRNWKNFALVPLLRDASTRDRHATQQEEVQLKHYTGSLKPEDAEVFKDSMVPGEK
Method in brief: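 Rat TRPV1 cRNA was injected into Xenopus oocytes, which were stored 24–48 h at 18 °C. Two-electrode voltage clamp was run at −60 mV. Test compound (3–300 μM) was applied by fast perfusion. Peak inward current was normalised to a preceding 300 μM control response to the parent test compound in the same cell. Hill fit; n = 3–10 cells.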

[8] = target: T1, α3β2 GABAA receptors; assay: Shift of the GABA concentration-response curve by 100 μM compound; type: cell-based; settings: enhancement not significant (p > 0.05)
[9] = system: GABAA receptors; assay: Direct activation of GABAA receptors in the absence of GABA; type: cell-based, rat; settings: up to 300 μM, no GABA
[10] = system: C57BL/6N mice; assay: Measurement of body temperature; type: in vivo; settings: 3 h after injection, control 36.10 ± 0.10 °C
[11] = system: C57BL/6N mice; assay: Open Field Test; type: in vivo
Method in brief: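 Male C57BL/6N mice (3–6 months) were dosed i.p. with test compound or vehicle (saline, 10% DMSO, 3% Tween 80, pH 7.4) 30 min before testing. Ambulation was tracked by infrared for 10 min in a 50 × 50 × 50 cm box at 150 lx, starting in the centre. Zones: border ≤8 cm from wall, centre 20 × 20 cm. ≥8 mice; ANOVA with Bonferroni.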

[12] = system: C57BL/6N mice; assay: Elevated Plus Maze Test; type: in vivo
Method in brief: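 Test compound or vehicle (saline, 10% DMSO, 3% Tween 80, pH 7.4) was injected i.p. into male C57BL/6N mice (3–6 months) 30 min before a 5-min elevated plus maze trial. The maze stood 1 m high with 30 × 5 cm arms and 20 cm closed-arm walls, lit at 180 lx. Mice started in the centre facing an open arm; scoring was automated by video. ≥9 mice; ANOVA with Bonferroni.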

[13] = system: C57BL/6N mice; assay: Seizure threshold, pentylentetrazole; type: in vivo; settings: for Seizure threshold (PTZ dose): 30 min before PTZ, control 39.4 ± 2.8
[14] = target: α1β2γ2S GABAA receptors (Rattus norvegicus, UniProt P62813+P63138); settings: piperine data taken from the literature; cited from earlier work
Chain of α1β2γ2S GABAA receptors (P62813 28-455): as the sequence (P62813 28-455) above
Chain of α1β2γ2S GABAA receptors (P63138 25-474 limits assumed): as the sequence (P63138 25-474 limits assumed) above
Chain of α1β2γ2S GABAA receptors (P18508 39-466 partner): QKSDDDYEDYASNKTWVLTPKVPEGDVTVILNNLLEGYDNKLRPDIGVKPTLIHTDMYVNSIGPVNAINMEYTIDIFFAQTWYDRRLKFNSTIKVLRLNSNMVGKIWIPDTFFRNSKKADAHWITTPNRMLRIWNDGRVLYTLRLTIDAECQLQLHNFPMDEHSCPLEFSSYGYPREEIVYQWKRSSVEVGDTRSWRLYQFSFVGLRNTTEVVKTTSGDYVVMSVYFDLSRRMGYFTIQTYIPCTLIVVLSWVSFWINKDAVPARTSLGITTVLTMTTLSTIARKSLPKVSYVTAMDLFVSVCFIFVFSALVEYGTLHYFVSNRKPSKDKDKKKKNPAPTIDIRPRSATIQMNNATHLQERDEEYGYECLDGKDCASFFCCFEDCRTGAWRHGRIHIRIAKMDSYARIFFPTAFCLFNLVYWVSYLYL

[15] = read-out: Maximum stimulation of IGABA at EC3–7

Chain of α1β1 GABAA receptors (P62813 28-455): as the sequence (P62813 28-455) above
Chain of α1β1 GABAA receptors (P15431 26-474): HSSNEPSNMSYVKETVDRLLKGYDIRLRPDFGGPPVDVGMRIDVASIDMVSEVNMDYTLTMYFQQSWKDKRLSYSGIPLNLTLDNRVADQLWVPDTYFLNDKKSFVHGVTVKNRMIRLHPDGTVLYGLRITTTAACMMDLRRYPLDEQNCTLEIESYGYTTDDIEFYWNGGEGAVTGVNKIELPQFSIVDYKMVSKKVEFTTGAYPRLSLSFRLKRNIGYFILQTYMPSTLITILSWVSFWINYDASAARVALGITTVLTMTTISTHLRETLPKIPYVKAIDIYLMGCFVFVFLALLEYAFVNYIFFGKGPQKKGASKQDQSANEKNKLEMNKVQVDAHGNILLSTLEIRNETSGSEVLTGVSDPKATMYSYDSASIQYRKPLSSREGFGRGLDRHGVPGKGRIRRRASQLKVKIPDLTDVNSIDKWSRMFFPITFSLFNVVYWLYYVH

Compound: O=C(/C=C/C=C/c1ccc2c(c1)OCO2)N1CCCCC1 [Piperine, 1-piperoylpiperidine]
- EC50 [1]: 57.6 ± 4.2 µM
- Emax [1, 15]: 171 ± 22%
- Hill coefficient (nH) ([1]; α1β1, GABA EC3–7): 1.4 ± 0.2
- EC50 [2]: 50 ± 7.9 µM
- Emax [2, 15]: 271 ± 36%
- Hill coefficient (nH) ([2]; α1β2, GABA EC3–7): 1.5 ± 0.3
- EC50 [3]: 48.3 ± 7.3 µM
- Emax [3, 15]: 332 ± 64%
- Hill coefficient (nH) ([3]; α1β3, GABA EC3–7): 1.5 ± 0.3
- EC50 [4]: 42.8 ± 17.6 µM
- Emax [4, 15]: 248 ± 48%
- Hill coefficient (nH) ([4]; α2β2, GABA EC3–7): 1.9 ± 0.5
- EC50 [5]: 59.6 ± 12.3 µM
- Emax [5, 15]: 375 ± 51%
- Hill coefficient (nH) ([5]; α3β2, GABA EC3–7): 1.4 ± 0.2
- EC50 [6]: 47.5 ± 17.9 µM
- Emax [6, 15]: 136 ± 22%
- Hill coefficient (nH) ([6]; α5β2, GABA EC3–7): 1.7 ± 0.4
- EC50 [7]: 33.3 ± 0.1 µM
- Hill coefficient of TRPV1 activation ([7]; 3–300 μM): 4.1 ± 0.1
- Activation of TRPV1 receptors (inward currents) ([7]; oocytes expressing TRPV1, up to 300 μM): induced marked inward currents
- IGABA,max in the presence of compound [8]: 123 ± 3%
- Activation of GABAA receptors in the absence of GABA [9]: Neither piperine nor SCT-66 (up to 300 μM) activated GABAA receptors
- Body temperature ([10]; 10 mg/kg bodyweight i.p.): 34.86 ± 0.29 °C
- Body temperature ([10]; 30 mg/kg bodyweight i.p.): 30.37 ± 0.84 °C
- Total distance travelled (OF) ([11]; 30 mg/kg bodyweight i.p., 30 min before test, 10 min test, control 39.3 ± 1.9 m): 21.0 ± 3.7 m
- Reduction of ambulation compared to control (OF) ([11]; 30 mg/kg i.p.): approximately 50%
- Doses with significant reduction of ambulation (OF) ([11]; i.p., 30 min before test): ≥ 3 mg/kg bodyweight
- Time spent in the open arms (OA) in % of total time (EPM) ([12]; 0.1 mg/kg bodyweight i.p., vs saline-treated control): did not significantly differ
- Time spent in the open arms (OA) in % of total time (EPM) ([12]; 0.3 mg/kg bodyweight i.p., 30 min before test, control 28.6 ± 2.1%): 43.0 ± 4.2%
- Effect on ambulation (EPM total distance) ([12]; 1 mg/kg bodyweight i.p.): significantly reduced ambulation
- Time spent in the open arms (OA) in % of total time (EPM) ([12]; 1 mg/kg bodyweight i.p., 30 min before test, control 28.6 ± 2.1%): 45.7 ± 6.3%
- Number of closed arm (CA) entries (EPM) ([12]; doses ≥0.3 mg/kg bodyweight i.p.): dropped significantly
- Seizure threshold (PTZ dose) ([13]; 3 mg/kg bodyweight i.p.): 46.2 ± 5.4 mg/kg bodyweight PTZ
- Seizure threshold (PTZ dose) ([13]; 30 mg/kg bodyweight i.p.): 30.3 ± 3.4 mg/kg bodyweight PTZ
- Effect on seizure threshold ([13]; doses below 3 mg/kg bodyweight i.p.): did not affect seizure threshold
- Vasodilatory effects during PTZ tail-vein infusion ([13]; doses of 10–30 mg/kg, data not shown): observed vasodilatory effects
- EC50 [14]: 52.4 ± 9.4 µM
- IGABA,max [14]: 302 ± 27%
